Measurements gathered from unrelated publications.
Each line is one published result; the experiments were not run side by side.

SMILES | test | system | setting | measurement | value
c1ccc(-c2nc(NCc3nc4ccccc4o3)c3ccccc3n2)nc1 | metabolic stability | human, liver microsomes | – | microsomal CLint | 47 µL/min/mg
c1cnc2ccc(Nc3nc(NC4CC4)c4nc[nH]c4n3)cc2c1 | – | human, plasma | oral, 100 mg/m², patients | CL/F | 35.1 L/h
Fc1ccc(Nc2c(-c3cccc(F)n3)nc3ccccn23)cc1 | metabolic stability | rat, hepatocytes | – | hepatocyte CLint | > 300 µL/min/10⁶ cells
OC[C@H]1O[C@@H](c2ccc(Cl)c(Cc3ccc(O[C@H]4CCOC4)cc3)c2)[C@H](O)[C@@H](O)[C@@H]1O | – | human, urine | oral, 10 mg, single dose | renal clearance | 24.5 mL/min
COc1cccnc1-c1nc2ccccn2c1Nc1ccc(F)cc1 | metabolic stability | rat, hepatocytes | – | hepatocyte CLint | 29 µL/min/10⁶ cells
Cc1ccc(C(=O)N(CCCN)[C@@H](c2oc3cc(Cl)ccc3c(=O)c2Cc2ccccc2)C(C)C)cc1 | – | human, plasma | intravenous, 2 mg/m², single dose, patients, infusion | clearance | 26.6 mL/min
CCNCCCNC/C=C\CNCCCNCC | – | human, plasma | intravenous, 150 mg, patients, infusion | clearance | 5910 mL/min
c1ccc(C2CCN(c3nc(-c4cnn5cccnc45)nc4ccccc34)C2)nc1 (stereo not shown) | metabolic stability | human, liver microsomes | – | microsomal CLint | 47 µL/min/mg
CN(c1ccc(F)cc1)c1c(-c2cccc(F)n2)nc2ccccn12 | metabolic stability | rat, hepatocytes | – | hepatocyte CLint | > 300 µL/min/10⁶ cells
COc1cc(C(=O)NC2CCN(C)CC2)c(F)cc1Nc1ncc(C(F)(F)F)c(Oc2cccc3c2C(=O)N(C)C3)n1 | – | human, plasma | oral, 25 mg, multiple doses, once daily, patients | CL/F | 8.34 L/h
